Screens deposited in PubChem by Johns Hopkins Ion Channel Center.
In the library only some 3.7% were active in any assay of this set; here they are far more common.
Kir21 inh = inhibitors of mouse Kir2.1 inward-rectifier potassium channel. P35561. actives 0.85% (n = 310,000). B-score at 10 µM. HEK293-Kir2.1, FluxOR thallium flux fluorescence; active compounds read low;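 active = fluorescence ratio B-score at or below minus 3 SD of library scores, with starting-brightness B-score within 2 SD, cut at about -4.2 in these data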;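 also: channel flux triggered by added potassium and thallium sulfate stimulus; B-score of peak minus minimum fluorescence over baseline after thallium stimulus; more negative B-score means stronger Kir2.1 block with less thallium influx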
Target sequence (P35561 whole entry, looked up): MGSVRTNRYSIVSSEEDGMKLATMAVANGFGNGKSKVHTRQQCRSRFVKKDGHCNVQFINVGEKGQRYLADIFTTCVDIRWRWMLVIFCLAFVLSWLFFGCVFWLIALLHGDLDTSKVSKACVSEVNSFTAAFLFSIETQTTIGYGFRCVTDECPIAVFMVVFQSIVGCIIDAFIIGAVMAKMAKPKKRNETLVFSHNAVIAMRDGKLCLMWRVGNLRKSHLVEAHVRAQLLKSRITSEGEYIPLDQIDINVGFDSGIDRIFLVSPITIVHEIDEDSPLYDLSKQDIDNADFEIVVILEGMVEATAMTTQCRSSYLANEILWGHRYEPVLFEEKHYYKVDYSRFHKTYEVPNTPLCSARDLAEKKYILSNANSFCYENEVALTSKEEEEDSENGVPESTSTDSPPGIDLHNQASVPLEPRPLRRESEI
KCNQ1 pot = potentiators or activators of human KCNQ1 potassium channel | P51787 | CHO-K1 KCNQ1, thallium flux FluxOR fluorescence; active compounds read high | B-score at 10 µM | actives 0.35% (n = 310,000);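 active = fluorescence ratio B-score, a plate-corrected score, at least three library SD, with initial intensity B-score within 5 SD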
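Assay system: CHO-K1 cells stably expressing KCNQ1. Medium: assay buffer for compound exposure, DMSO matched across wells. Timing: 37 °C overnight plating, 90-min dark dye load, 20-min compound pretreatment. Signal: kinetic FluxOR fluorescence, 10 s baseline plus 110 s post-stimulus.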
hERG rescue = compounds protecting human hERG from proarrhythmic drug block; CHO-hERG, FluxOR thallium flux, dofetilide IC70 present; activation (rescue from dofetilide block), less the hit threshold, % at 10 µM; Q12809; actives 0.51% (n = 310,000); AID 1511;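 active = activation above the mean of controls blocked by dofetilide plus 5 SD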;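 also: thallium influx through hERG after potassium depolarization seen as dye fluorescence rise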
KCNK9 block = inhibitors of human KCNK9 two-pore domain potassium channel | HEK293 KCNK9, FluxOR thallium flux fluorescence; active compounds read low | B-score at 10 µM | Q9NPC2 | actives 1.2% (n = 310,000);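 active = ratio B-score over 3 SD below the library mean, with starting fluorescence within 5 SD of its mean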;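 also: negative B-score means less thallium flux so channel inhibition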
KCNK3 inh = human KCNK3 channel inhibition, primary screen; CHO-KCNK3 thallium flux, FluxOR fluorescence; active compounds read low; actives 0.84% (n = 340,000); B-score at 10 µM; O14649;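 active = B-score under library mean minus 4 SD, starting fluorescence ratio at most library mean plus 5 SD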;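 also: more negative B-score means stronger inhibition of thallium flux through KCNK3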
KCNQ1 block = blocks the human KCNQ1 potassium channel | CHO-K1 KCNQ1, FluxOR thallium flux fluorescence; active compounds read high | actives 1.3% (n = 310,000) | B-score at 10 µM;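 active = compounds whose thallium flux B-score, printed positive for inhibition, exceeds three library SD while starting fluorescence stays within three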;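 also: channel opened by potassium depolarization with thallium stimulus after 20 min compound exposure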
KCNK3 inh conf = human KCNK3 channel inhibition, confirmation assay. shares compounds with KCNK3 inh. CHO-KCNK3 thallium flux, FluxOR fluorescence; 0% buffer, 100% carvedilol maximal block. ratio percent of control, % at 10 µM. actives 99% (n = 2,400). AID 651638;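 active = ratio percent of control, averaged over triplicates, above buffer control mean plus 5 SD, cut at about 64% in these data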;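 also: ratio is the fluorescence rise from min to max over baseline after thallium stimulus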
KCNK3 uninduced = activity in cells without induced KCNK3 expression. shares compounds with KCNK3 inh. non-induced KCNK3 parental cells, FluxOR thallium flux; active compounds read low. actives 40% (n = 2,400). AID 651747. thallium flux ratio (lower = more inhibition) at 10 µM;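 active = thallium flux ratio, averaged over three wells, more than 5 SD below the buffer control mean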;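 also: host cells are CHO cells without KCNK3 induction; ratio is peak minus trough fluorescence over baseline then normalized to buffer controls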
The depositor's hits bear a star.

Cc1nn(Cc2ccc(C(=O)N/N=C/c3ccncc3)o2)c(C)c1Cl was read as Kir21 inh 0.69, KCNQ1 pot inactive, hERG rescue -12, KCNK9 block inactive, KCNK3 inh inactive and KCNQ1 block inactive.
Screening CCc1cc(=O)n2c([nH]c3ccccc32)c1C#N returned Kir21 inh 1.1, KCNQ1 pot inactive, hERG rescue -11, KCNK9 block inactive, KCNK3 inh inactive and KCNQ1 block inactive.
COc1cccc(OCC(=O)Nc2ccccc2C(=O)Nc2ccc(C(=O)O)cc2)c1 was read as Kir21 inh -0.07, KCNQ1 pot inactive, hERG rescue -9, KCNK9 block inactive, KCNK3 inh inactive and KCNQ1 block inactive.
`Clc1ccc(C2Nc3ccccc3-n3cccc32)cc1` (stereo unspecified) gave Kir21 inh 0.34, KCNQ1 pot inactive, hERG rescue -12, KCNK9 block inactive, KCNK3 inh -13*, KCNQ1 block inactive, KCNK3 inh conf 114* and KCNK3 uninduced 0.16*.
Screening O=C(CCOc1cccc(Br)c1)Nc1ccc(F)c(S(=O)(=O)N2CCOCC2)c1 returned KCNK3 inh -12*, KCNK3 inh conf 97* and KCNK3 uninduced inactive.
For c1ccc(-c2nc(NCc3cccnc3)c3ccccc3n2)cc1 the results were Kir21 inh -1.5, KCNQ1 pot inactive, hERG rescue -15, KCNK9 block inactive, KCNK3 inh -9.2*, KCNQ1 block inactive, KCNK3 inh conf 111* and KCNK3 uninduced 0.15*.
`CC[n+]1cccc(-c2nc3ccccc3s2)c1` gave Kir21 inh 0, KCNQ1 pot inactive, hERG rescue -13, KCNK9 block inactive, KCNK3 inh inactive and KCNQ1 block inactive.
Screening CCOc1ccc(NC(=S)N(CCOC)C(C)c2cccnc2)cc1 (stereo unspecified) returned Kir21 inh 0.06, KCNQ1 pot inactive, hERG rescue -6, KCNK9 block inactive, KCNK3 inh inactive and KCNQ1 block inactive.
Cc1c(Cl)cccc1NC(=S)NCC1COc2ccccc2O1 (stereo unspecified) was read as Kir21 inh -2.9, KCNQ1 pot inactive, hERG rescue -9, KCNK9 block inactive, KCNK3 inh -8.9*, KCNQ1 block inactive, KCNK3 inh conf 125* and KCNK3 uninduced 0.14*.
For COc1ccc2[nH]c3c(N4CCC(O)(c5cccc(C(F)(F)F)c5)CC4)ncnc3c2c1 the results were Kir21 inh -0.18, KCNQ1 pot inactive, hERG rescue -16, KCNK9 block inactive, KCNK3 inh -12*, KCNQ1 block inactive, KCNK3 inh conf 122* and KCNK3 uninduced 0.15*.
For O=C1c2cccc3cc([N+](=O)[O-])cc(c23)C(=O)N1c1nncs1 the results were Kir21 inh 0.81, KCNQ1 pot inactive, hERG rescue 1, KCNK9 block inactive, KCNK3 inh inactive and KCNQ1 block inactive.
`CC(C)Nc1cc(C(C)(C)C)nc2c(-c3ccccc3)cnn12` gave Kir21 inh -0.54, KCNQ1 pot inactive, hERG rescue -13, KCNK9 block inactive, KCNK3 inh -10*, KCNQ1 block inactive, KCNK3 inh conf 82* and KCNK3 uninduced 0.14*.
Screening CC(=O)C1=NN(c2ccc(Cl)cc2)C(c2ccc3c(c2)OCO3)N(C(C)=O)N1C (stereo unspecified) returned Kir21 inh 0.06, KCNQ1 pot inactive, hERG rescue -7, KCNK9 block inactive, KCNK3 inh -8.8*, KCNQ1 block inactive, KCNK3 inh conf 95* and KCNK3 uninduced 0.15*.
CCc1ccc2c(c1)C1(NN=C(c3cccc4ccccc34)S1)C(=O)N2 (stereo unspecified) was read as Kir21 inh -0.66, KCNQ1 pot inactive, hERG rescue -2, KCNK9 block inactive, KCNK3 inh -13*, KCNQ1 block 15*, KCNK3 inh conf 149* and KCNK3 uninduced 0.13*.
`COC(=O)Cc1c[nH]c2cccc(OCC(O)CN(Cc3ccccc3)C(C)C)c12` (stereo unspecified) gave Kir21 inh -1.2, KCNQ1 pot inactive, hERG rescue -16, KCNK9 block -7.9*, KCNK3 inh -8.9*, KCNQ1 block inactive, KCNK3 inh conf 100* and KCNK3 uninduced inactive.
Screening CCN(CC)c1ccc(/C=N/N2CCN(Cc3ccc(Cl)cc3)CC2)c(O)c1 returned Kir21 inh -1.2, KCNQ1 pot inactive, hERG rescue -3, KCNK9 block inactive, KCNK3 inh inactive and KCNQ1 block inactive.
For Cc1ccc(NC(=S)NCc2ccc3c(c2)OCO3)cc1 the results were Kir21 inh 1.7, KCNQ1 pot inactive, hERG rescue -7, KCNK9 block inactive, KCNK3 inh inactive and KCNQ1 block inactive.
For CCC(c1nnnn1Cc1ccccc1)N1CCN(C(=O)c2ccco2)CC1 (stereo unspecified) the results were Kir21 inh 1.9, KCNQ1 pot inactive, hERG rescue -9, KCNK9 block inactive, KCNK3 inh -12*, KCNQ1 block inactive, KCNK3 inh conf 72* and KCNK3 uninduced inactive.
For COc1cccc(Oc2ccc(C(F)(F)F)cc2NC(=O)CCc2nc3ccccc3c(=O)[nH]2)c1 the results were Kir21 inh 0.92, KCNQ1 pot inactive, hERG rescue -15, KCNK9 block -7*, KCNK3 inh inactive, KCNQ1 block inactive, KCNK3 inh conf 97* and KCNK3 uninduced inactive.
`O=C(NC1CCCCC1)c1cc2c(cc1Cl)N1CCCCCC1=NS2(=O)=O` gave KCNK3 inh inactive.
Screening Cc1cccc(NC(=S)N(CCN2CCOCC2)Cc2cc3cc4c(cc3[nH]c2=O)OCCO4)c1 returned Kir21 inh -1.5, KCNQ1 pot inactive, hERG rescue -15, KCNK9 block inactive, KCNK3 inh -12*, KCNQ1 block inactive, KCNK3 inh conf 91* and KCNK3 uninduced inactive.
`CCOC(=O)C1CCN(c2nc3c(C)cccn3c(=O)c2/C=C(\C#N)S(=O)(=O)c2ccccc2)CC1` gave Kir21 inh -0.99, KCNQ1 pot inactive, hERG rescue -13, KCNK9 block inactive, KCNK3 inh -9.3*, KCNQ1 block inactive, KCNK3 inh conf 95* and KCNK3 uninduced inactive.
For N#Cc1cccc(CN2CCCN(Cc3ccc(F)cc3)S2(=O)=O)c1 the results were Kir21 inh -0.69, KCNQ1 pot inactive, hERG rescue -4, KCNK9 block inactive, KCNK3 inh -9.2*, KCNQ1 block inactive, KCNK3 inh conf 94* and KCNK3 uninduced 0.15*.
